Assay results pooled from the literature.
Each line is one published result; the experiments were not run side by side.
Read-out: ABTS scavenging

COC(=O)c1cc(O)c(O)c(O)c1 — IC50 (absorbance): 14.2 µM
COc1ccc(-c2nc3cc(F)ccc3[nH]2)cc1OCc1ccccc1 — IC50 (absorbance): 1.72 µM
CSc1cccc(NC(=O)Cc2c[nH]c3ccccc23)c1 — IC50: 1.52 µM
Clc1ccc2[nH]c(-c3ccccc3OCc3ccccc3)nc2c1 — IC50 (absorbance): 1.78 µM
CCCCOc1ccc(NC(=O)Cc2c[nH]c3ccccc23)cc1 — IC50: 1.78 µM
COc1ccc(-c2nc3cc(C)c(C)cc3[nH]2)cc1OCc1ccccc1 — IC50 (absorbance): 1.83 µM
O=c1c(O[C@@H]2O[C@H](CO)[C@@H](O)[C@H](O)[C@H]2O)c(-c2ccc(O)c(O)c2)oc2cc(O)cc(O)c12 — IC50 (absorbance): 6.51 µM
Cc1cc(C(C)(C)C)c(O)c(C(C)(C)C)c1 — IC50: 6.99 mg/L
Fc1ccc2[nH]c(-c3ccccc3OCc3ccccc3)nc2c1 — IC50 (absorbance): 1.77 µM
Cc1ccc(NC(=O)Cc2c[nH]c3ccccc23)c(C)c1 — IC50: 1.9 µM
O=c1oc2c(O)c(O)cc3c(=O)oc4c(O)c(O)cc1c4c23 — IC50 (absorbance): 5.76 µM
O=C(Cc1c[nH]c2ccccc12)Nc1ccc(Br)cc1 — IC50: 0.58 µM
O=c1c(O[C@@H]2O[C@H](CO)[C@@H](O)[C@H](O)[C@H]2O)c(-c2ccc(O)cc2)oc2cc(O[C@@H]3O[C@H](CO)[C@@H](O)[C@H](O)[C@H]3O)cc(O)c12 — IC50 (absorbance): 30.6 µM
O=C(Cc1c[nH]c2ccccc12)Nc1ccc(Cl)cc1 — IC50: 0.46 µM
COc1ccc(-c2nc3cc([N+](=O)[O-])ccc3[nH]2)cc1OCc1ccccc1 — IC50 (absorbance): 1.76 µM
